# Source: PubChem
# Shown is part of a subset that was picked to be rich in hits.
# GASC1 inh = blocks human GASC-1 (KDM4C) demethylase activity. 96,000 compounds, 0.15% hits. AID 720574. GST-KDM4C 2-372, H3K9me3 peptide, LANCE TR-FRET. inhibition, % at 12.5 µM;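 active = mean replicate inhibition above about 25%, with at least 55% of replicates also reaching it, limit read from the data, passing the limit was not always enough; inconclusive = only one of those two conditions met; inactive = neither condition met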
#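 Material: GST-tagged GASC-1 (JMJD2C) catalytic fragment, aa 2-372 / Quantity: enzyme final amount 10 nM / Medium: HEPES buffer, pH 7.5, plus ascorbate / Doses: one test concentration per compound / Incubation: 30 min reaction, 60 min detection, RT / Measured by: LANCE TR-FRET / Read-out: inhibition from TR-FRET ratio decrease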
# T cruzi growth-1 = blocks T. cruzi growth in NIH3T3 culture. T. cruzi beta-gal in NIH3T3, GalScreen luminescence, 90 h. inhibition, % at 8.34 µM. 77,000 compounds, 5.9% hits. AID 624255;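 active = mean inhibition above about 93%, with at least 55% of replicates each passing it, limit read from the data, passing the limit was not always enough; inconclusive = only one of those two conditions holds; inactive = neither condition holds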
# IDH1 mut inh = inhibitors of human IDH1 R132H | O75874 | IDH1 R132H reductase, diaphorase/resazurin fluorescence, 60 min | inhibition, % at 10 µM | 70,000 compounds, 0.18% hits | AID 624101; in the data active = inhibition above about 34%; inconclusive = no clear call, values can overlap the other calls; inactive = below about 11%;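 note: 0% = DMSO and 100% = no enzyme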
# Target sequence (O75874 whole entry R132H): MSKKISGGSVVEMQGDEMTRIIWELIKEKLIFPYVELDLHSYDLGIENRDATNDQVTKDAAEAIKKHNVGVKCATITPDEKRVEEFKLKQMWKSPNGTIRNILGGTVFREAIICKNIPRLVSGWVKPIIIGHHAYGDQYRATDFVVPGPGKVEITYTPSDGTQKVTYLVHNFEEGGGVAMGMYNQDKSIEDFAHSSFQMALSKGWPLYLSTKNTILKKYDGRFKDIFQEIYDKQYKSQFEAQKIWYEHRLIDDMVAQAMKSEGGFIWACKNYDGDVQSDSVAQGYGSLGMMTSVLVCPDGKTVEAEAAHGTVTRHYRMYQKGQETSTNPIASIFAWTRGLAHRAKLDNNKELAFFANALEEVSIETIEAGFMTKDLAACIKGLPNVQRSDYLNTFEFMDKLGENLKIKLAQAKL
# T cruzi growth-2 = Trypanosoma cruzi proliferation inhibition. shares compounds with T cruzi growth-1. T. cruzi beta-gal in NIH3T3, GalScreen luminescence, 90 h. inhibition, % at 8.35 µM. 5,600 compounds, 72% hits;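 active = mean replicate inhibition above about 95% and at least 55% of replicates individually reaching it, limit read from the data; inconclusive = only one of the two criteria is met; inactive = neither criterion is met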
# T cruzi growth-3 = Trypanosoma cruzi proliferation inhibition. shares compounds with T cruzi growth-1. T. cruzi beta-gal in NIH3T3, GalScreen luminescence, 90 h. inhibition, % at 2.09 µM. 5,600 compounds, 21% hits;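 active = mean inhibition above about 95%, with at least 55% of replicates also reaching it, limit read from the data; inconclusive = meets just one of the two conditions; inactive = meets neither condition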;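 note: plate controls were neutral control median for no effect and positive control median for full effect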
# NIH3T3 tox = cytotoxicity in mouse NIH/3T3 fibroblasts; shares compounds with T cruzi growth-1; NIH/3T3 viability, CellTiter-Glo ATP luminescence, 90 h; cytotoxicity (signal decrease), % at 8.35 µM; 5,600 compounds, 14% hits; AID 651742;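 active = mean signal decrease across replicates above about 35% based on untreated-well scatter, with enough replicates individually passing, limit read from the data; inconclusive = no rule stated though some were filed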;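 note: 0% = median of neutral control wells and 100% = median of positive control wells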
# NIH3T3 tox 2 = NIH/3T3 (mouse) viability loss | shares compounds with T cruzi growth-1 | NIH/3T3 viability, CellTiter-Glo ATP luminescence, 90 h | inhibition, % at 24.9 µM | 5,600 compounds, 56% hits;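 active = mean loss of cell viability signal at or above a set limit, and enough replicates individually reaching it; inconclusive = meets only the mean limit or only the replicate share; inactive = meets neither condition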;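 note: 0% = median of neutral control wells and 100% = median of positive control wells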
# * = called active by the depositor; ? = inconclusive; . = no result shown.
SMILES,GASC1 inh,T cruzi growth-1,IDH1 mut inh,T cruzi growth-2,T cruzi growth-3,NIH3T3 tox,NIH3T3 tox 2
CCNC(=O)C[C@H]1CC[C@H]2[C@@H](COc3ccc(NC(=O)c4ccc5c(c4)OCO5)cc3C(=O)N2C)O1,-1,15,.,.,.,.,.
COc1ccc(S(=O)(=O)N2CC[C@H]3[C@H](CO)Nc4ccc(C#Cc5ccccc5OC)cc4[C@H]32)cc1,5,.,.,.,.,.,.
COc1cccc(S(=O)(=O)N[C@@H]2CC[C@H](CCn3cc(-c4ccccc4)nn3)O[C@@H]2CO)c1,-1,5,0,.,.,.,.
CC(C)CC#Cc1ccc2c(c1)O[C@H](CN(C)Cc1ccc(F)cc1)[C@@H](C)CN([C@@H](C)CO)S2(=O)=O,-3,101,5,.,.,.,.
COc1ccccc1NC(=O)N1CCCCN2[C@H](C1)[C@H](c1ccc(-c3ccc(C)cc3)cc1)[C@@H]2CO,1,113*,.,111*,73,16,28*
COc1ccc(-c2ccc3c(c2)O[C@H](CN(C)Cc2cccnc2)[C@H](C)CN([C@H](C)CO)S3(=O)=O)cc1,1,.,0,.,.,.,.
Cc1noc(C)c1S(=O)(=O)Nc1cccc2c1O[C@H](CN(C)Cc1ccc(-c3ccccc3)cc1)[C@H](C)CN([C@@H](C)CO)C2=O,-1,100*,0,91,61,14,11
Cc1ccc(S(=O)(=O)N2CC[C@@H]3[C@@H](CO)Nc4ccc(C#Cc5cccc(F)c5)cc4[C@@H]32)cc1,-1,99*,.,101*,108*,39*,57*
COc1ccc(NC(=O)N(C)C[C@H]2Oc3ccc(NC(=O)Nc4cccc5ccccc45)cc3C(=O)N([C@@H](C)CO)C[C@@H]2C)cc1,1,5,0,.,.,.,.
C[C@@H]1CN([C@@H](C)CO)S(=O)(=O)c2ccc(C#Cc3ccccc3)cc2O[C@@H]1CN(C)C(=O)Cc1ccccn1,-1,67,0,.,.,.,.
C[C@@H]1CN([C@H](C)CO)C(=O)Cc2cc(NS(=O)(=O)c3ccc(Cl)cc3)ccc2O[C@H]1CN(C)CC1CCCCC1,0,106*,-1,96*,?,27,106*
COc1ccc(-c2cnc3c(c2)C(=O)N([C@@H](C)CO)C[C@H](C)[C@H](CN(C)C(=O)Cc2ccccc2)O3)cc1,-1,43,0,.,.,.,.
CCCC#Cc1cnc2c(c1)C(=O)N([C@H](C)CO)C[C@@H](C)[C@@H](CN(C)Cc1cccnc1)O2,2,1,0,.,.,.,.
O=C(C[C@H]1C[C@@H]2c3cc(NC(=O)NC4CCCC4)ccc3O[C@@H]2[C@@H](CO)O1)NCc1ccc(Cl)cc1,1,?,0,103*,42,22,18
C[C@@H]1CN([C@H](C)CO)C(=O)Cc2cc(NC(=O)c3ccncc3)ccc2O[C@@H]1CN(C)Cc1ccc(C(=O)O)cc1,-1,.,.,.,.,.,.
C[C@H]1CCCCO[C@@H](CN(C)C(=O)Nc2ccc(C(F)(F)F)cc2)[C@@H](C)CN([C@@H](C)CO)C(=O)c2cc(NS(=O)(=O)c3ccccc3)ccc2O1,1,?,.,?,107*,-10,18
C[C@H]1CN([C@@H](C)CO)C(=O)c2cc(/C=C/c3ccccc3)cnc2O[C@@H]1CN(C)C(=O)CN(C)C,-1,.,0,.,.,.,.
C[C@@H]1CN([C@@H](C)CO)S(=O)(=O)c2ccc(-c3ccccc3F)cc2O[C@H]1CN(C)S(C)(=O)=O,0,-57,-1,.,.,.,.
Cc1cc(C(=O)Nc2cccc3c2O[C@H](CN(C)Cc2ccc(Cl)c(Cl)c2)[C@H](C)CN([C@@H](C)CO)C3=O)n(C)n1,1,24,.,.,.,.,.
COc1ccc(NC(=O)Nc2ccc3c(c2)C(=O)N([C@H](C)CO)C[C@@H](C)[C@@H](CN(C)Cc2ccc(Cl)c(Cl)c2)OCCCC[C@H](C)O3)cc1,-1,126*,.,90,110*,2,5
Cc1noc(C)c1NC(=O)N1C[C@@H](O)COC[C@H]2O[C@@H](CC(=O)NCC3CC3)CC[C@@H]21,2,?,.,-14,11,-19,-16
COc1ccc(CN(C)C[C@@H]2Oc3ccc(NS(=O)(=O)c4cn(C)cn4)cc3CC(=O)N([C@H](C)CO)C[C@@H]2C)cc1,-1,10,1,.,.,.,.
CC(C)NC(=O)N(C)C[C@@H]1Oc2ccc(NC(=O)Cc3cn(C)c4ccccc34)cc2CC(=O)N([C@H](C)CO)C[C@@H]1C,11,-3,-23,.,.,.,.
CCC(=O)N1CCCCN2[C@@H](CO)[C@H](c3ccc(C#Cc4ccccc4F)cc3)[C@@H]2C1,-2,124*,.,109*,91,45*,104*
